Data reported in article PMC9446082 (Pharmacology Research & Perspectives, 2022).

Experiments:
ERK phosphorylation = ERK phosphorylation in wild-type Sf9 cells; assay type: cell-based, Spodoptera frugiperda; details: wild-type (non-transfected) Sf9 cells, data not shown
[1] = system: GPER‐transduced Sf9 cells; test: EdU incorporation proliferation assay in GPER-transduced Sf9 cells; assay type: cell-based; details: Spodoptera frugiperda, read-out: Cell proliferation IC50
GPER [2] = biological target: T1, GPER (Homo sapiens, UniProt Q99527); test: [3H] 2-ME competition binding in GPER-transduced Sf9 cell particulate fractions
T1 sequence (Q99527 whole entry, species assumed): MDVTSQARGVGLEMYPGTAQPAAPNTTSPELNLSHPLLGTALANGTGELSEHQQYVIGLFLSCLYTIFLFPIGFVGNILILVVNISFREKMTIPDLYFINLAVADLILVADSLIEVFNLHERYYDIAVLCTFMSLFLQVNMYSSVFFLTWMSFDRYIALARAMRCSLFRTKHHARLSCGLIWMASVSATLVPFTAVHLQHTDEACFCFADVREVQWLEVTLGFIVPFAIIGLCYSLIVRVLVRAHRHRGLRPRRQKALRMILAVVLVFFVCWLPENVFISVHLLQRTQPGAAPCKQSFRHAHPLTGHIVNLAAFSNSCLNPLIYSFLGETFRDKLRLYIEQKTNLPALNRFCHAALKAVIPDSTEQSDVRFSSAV

GPER [3] = biological target: T1, GPER; test: Guanine nucleotide sensitivity of [3H] 2-ME high-affinity binding; details: GppNHp 100 μM, 5 mM Mg++, n = 3
How it was run: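 Sf9 particulate fraction expressing baculovirus-delivered GPER, incubated with [³H]2-ME (0.5–2 nM) with or without 100 μM GppNHp. Mg⁺⁺ was 5 mM to favour the high-affinity agonist state. Binding was in Tris-HCl pH 7.4 buffer with BSA, 120 min at 15°C. Reactions were stopped with ice-cold buffer, filtered and scintillation counted. Specific binding is total minus binding with 100 nM cold 2-ME added 12 min before radioligand.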

GPER [4] = biological target: T1, GPER; test: Dissociation rate of [3H] 2-ME binding in GPER-transduced Sf9 cells; details: corresponding to Koff
How it was run: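 Particulate fraction (1000 × g then 20 000 × g spins) from Sf9 cells 48 h after human GPER baculovirus infection. Incubated with 2 nM [³H]2-ME for 120 min at 15°C, then diluted tenfold with ice-cold binding buffer (50 mM Tris-HCl pH 7.4). Bound radioactivity was sampled from 5 to 120 s by vacuum filtration through cellulose nitrate and scintillation counting. Nonspecific binding was taken with 100 nM unlabelled 2-ME. Mean ± SD, n = 4.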

Compound	Inhibition of ERK phosphorylation in wild-type Sf9 cells (ERK phosphorylation)	IC50 [1] [nM]	Ki (GPER [2]) [nM]	other results
CC(=O)c1ccc2c(c1)[C@@H]1C=CC[C@@H]1[C@H](c1cc3c(cc1Br)OCO3)N2 (relative stereo) [G1, 1‐[(3aS,4R,9bR‐rel)‐4‐(6‐bromo‐1,3‐benzodioxol‐5‐yl)‐3a,4,5,9b‐tetrahydro‐[^3H]‐cyclopenta[c]quinolin‐8‐yl]‐ethanone]	did not inhibit	–	–	–
COc1cc2c(cc1O)CC[C@@H]1[C@@H]2CC[C@]2(C)[C@@H](O)CC[C@@H]12 [2‐ME, 2‐Methoxyestradiol]	did not inhibit	0.026	1.5	–
C[C@]12CCC(=O)C=C1CC[C@@H]1[C@@H]2[C@@H](O)C[C@]2(C=O)[C@@H](C(=O)CO)CC[C@@H]12 [Aldosterone]	did not inhibit	0.104	24	–
C[C@]12CC[C@@H]3c4ccc(O)cc4CC[C@H]3[C@@H]1CC[C@@H]2O [E2, Estradiol]	did not inhibit	–	–	–
Nc1nc2c(ncn2[C@@H]2O[C@H](COP(=O)(O)OP(=O)(O)NP(=O)(O)O)[C@@H](O)[C@H]2O)c(=O)[nH]1 [GppNHp]	–	–	–	Reduction of high-affinity [3H] 2-ME binding (GPER [3]; [3H] 2-ME 0.5 nM): 46 ± 23%; Reduction of high-affinity [3H] 2-ME binding (GPER [3]; [3H] 2-ME 1 nM): 19 ± 7%; Reduction of high-affinity [3H] 2-ME binding (GPER [3]; [3H] 2-ME 2 nM): 53 ± 24
[^3H] 2‐methoxyestradiol	–	–	–	Dissociation half-life (GPER [4]): 21 s
